Test results published in ChEMBL document CHEMBL1153747, “Synthesis and inhibitory activity against human monoamine oxidase of N1-thiocarbamoyl-3,5-di(hetero)aryl-4,5-dihydro-(1H)-pyrazole derivatives” (Eur J Med Chem, 2010).

Columns and labels:
[1] = target: T1, Amine oxidase [flavin-containing] B (Homo sapiens, UniProt P27338)
T1 sequence (P27338 whole entry): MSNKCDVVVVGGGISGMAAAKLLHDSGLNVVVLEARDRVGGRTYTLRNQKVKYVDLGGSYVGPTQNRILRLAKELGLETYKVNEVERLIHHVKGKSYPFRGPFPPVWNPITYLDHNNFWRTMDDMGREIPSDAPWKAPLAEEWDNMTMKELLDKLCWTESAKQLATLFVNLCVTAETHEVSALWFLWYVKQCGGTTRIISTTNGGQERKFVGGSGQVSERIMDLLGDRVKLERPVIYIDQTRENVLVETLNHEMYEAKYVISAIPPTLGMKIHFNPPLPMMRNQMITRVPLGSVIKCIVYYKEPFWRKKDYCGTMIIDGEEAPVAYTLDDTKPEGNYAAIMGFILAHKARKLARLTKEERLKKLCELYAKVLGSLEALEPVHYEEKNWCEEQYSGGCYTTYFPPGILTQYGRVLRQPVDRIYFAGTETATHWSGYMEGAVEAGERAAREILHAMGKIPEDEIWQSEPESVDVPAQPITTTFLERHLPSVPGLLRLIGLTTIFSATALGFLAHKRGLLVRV

Homo sapiens = species: Homo sapiens; assay: Selectivity, ratio of IC50 for human recombinant MAOA to human recombinant MAOB
[2] = target: T2, Amine oxidase [flavin-containing] A (Homo sapiens, UniProt P21397); assay: Inhibition of human recombinant MAOA
T2 sequence (P21397 whole entry): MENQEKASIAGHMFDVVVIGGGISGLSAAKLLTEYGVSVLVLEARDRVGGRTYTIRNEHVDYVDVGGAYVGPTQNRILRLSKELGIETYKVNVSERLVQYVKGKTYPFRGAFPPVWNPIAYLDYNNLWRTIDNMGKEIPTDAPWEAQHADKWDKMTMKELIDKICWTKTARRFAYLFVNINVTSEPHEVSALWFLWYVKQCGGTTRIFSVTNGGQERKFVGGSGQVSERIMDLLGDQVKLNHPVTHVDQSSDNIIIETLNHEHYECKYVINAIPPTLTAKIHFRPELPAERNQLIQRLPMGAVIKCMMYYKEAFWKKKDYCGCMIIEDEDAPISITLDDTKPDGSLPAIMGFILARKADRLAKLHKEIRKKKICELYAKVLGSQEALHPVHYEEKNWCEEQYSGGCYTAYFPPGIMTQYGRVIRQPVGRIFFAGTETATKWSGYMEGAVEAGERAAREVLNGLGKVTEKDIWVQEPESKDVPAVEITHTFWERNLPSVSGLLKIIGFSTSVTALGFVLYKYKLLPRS

[3] = target: T1, Amine oxidase [flavin-containing] B; assay: Inhibition of human recombinant MAOB at 1 mM; details: 1000 µM
Summary of the method: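 Recombinant hMAO-A or hMAO-B in microsomes from baculovirus-infected BTI-TN-5B1-4 insect cells, amounts set to oxidize 165 pmol p-tyramine/min in controls. Preincubated with test drug in 0.05 M sodium phosphate pH 7.4, 15 min, 37 °C. Reaction started with Amplex Red, 1 U/mL HRP and 1 mM p-tyramine (final). […] Selectivity = IC50(MAO-A)/IC50(MAO-B).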

| SMILES | IC50 [1] [µM] | Ratio IC50 (Homo sapiens) | IC50 [2] [µM] | inhibition (INH) [3] |
| --- | --- | --- | --- | --- |
| NC(=S)N1N=C(c2ccccc2)CC1c1ccccc1 (centres undefined) | 48.3 | > 2.1 | – | – |
| NC(=S)N1N=C(c2ccccc2)CC1c1ccco1 (centres undefined) | 32.5 | 1.7 | 54.7 | – |
| O=C(NCCN1CCOCC1)c1ccc(Cl)cc1 [MOCLOBEMIDE] | – | – | – | Not Active |
| NC(=S)N1N=C(c2cccs2)CC1c1ccc[nH]1 (centres undefined) | 33.3 | 2.1 | 70 | – |
| Cc1ccc(C2CC(c3ccco3)=NN2C(N)=S)cc1 (centres undefined) | 54.5 | 1.2 | 65.8 | – |
| NC(=S)N1N=C(c2ccc[nH]2)CC1c1ccco1 (centres undefined) | 69.4 | > 1.4 | – | – |
